Usually IC50 stands for the point on the concentration scale where inhibition reaches its midpoint. Read a low IC50 as higher potency.

Holding throughout (assay type): functional, cell-based
The test system of assay [1] is CCRF-CEM. Put plainly: Cytotoxicity against human CEM cells after 72 hrs by MTT assay. In short, it runs like this:
(§1)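 Cells grown in DMEM/RPMI 1640 with 5 g/L glucose, 2 mM glutamine, penicillin/streptomycin, 10% fetal calf serum and NaHCO3. Seeded in 96-well plates and left 24 h at 37 °C, 5% CO2 before compound addition. Exposure then ran 72 h, each concentration in duplicate. MTT added for 1-4 h and formazan dissolved overnight in 10% aq. SDS (pH 5.5). OD read at 540 nm, with IC50 taken from dose-response curves.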
A general note: Formazan colour is commonly taken as a measure of viable cells.

Assay [2] relates to CCRF-CEM. Kind of assay: Cytotoxicity against human CEM-DNR bulk cells after 72 hrs by MTT assay. Put shortly:
as §1

For assay [3], the system named is K562. Put plainly: Cytotoxicity against human K562 cells after 72 hrs by MTT assay. To be noted: K562, 72 h. Put shortly:
as §1

For assay [4], the system named is K562. Kind of assay: Cytotoxicity against human K562-Tax cells after 72 hrs by MTT assay. To be noted: K562, 72 h. Put shortly:
as §1

The subject of assay [5] is A549. Kind of assay: Cytotoxicity against human A549 cells after 72 hrs by MTT assay. To be noted: A549, 72 h. In short, it runs like this:
as §1

The subject of assay [6] is MCF7. Put plainly: Cytotoxicity against human MCF7 cells after 72 hrs by MTT assay. The note with it: MCF7, 72 h. In short, it runs like this: as §1
The subject of assay [7] is PC-3. Kind of assay: Cytotoxicity against human PC3 cells after 72 hrs by MTT assay. The note with it: PC-3, 72 h. In short, it runs like this: as §1
For assay [8], the system named is HT-29. Kind of assay: Cytotoxicity against human HT29 cells after 72 hrs by MTT assay. To be noted: HT-29, 72 h. Put shortly:
as §1

Assay [9] relates to HCT-116. Kind of assay: Cytotoxicity against human HCT116 cells expressing wild type p53 after 72 hrs by MTT assay. The note with it: HCT-116, 72 h. Put shortly: as §1
The test system of assay [10] is HCT-116. Kind of assay: Cytotoxicity against human HCT116 cells expressing mutant p53 after 72 hrs by MTT assay. The note with it: HCT-116, 72 h. In short, it runs like this:
as §1

The test system of assay [11] is U-118-MG. Put plainly: Cytotoxicity against human U118Mg cells after 72 hrs by MTT assay. In short, it runs like this: as §1

For the compound `Clc1ccc(NN=C(c2nc3ccccc3[nH]2)c2nc3ccccc3[nH]2)cc1`, the IC50 came to 42.5 µM in assay [1]; 112 µM in assay [2]; 200 µM in [3]; 159 µM in [4]; 2.8 µM in assay [5]; 140 µM in [6]. The half-maximal inhibitory concentration (IC50) amounted to 250 µM in [7]; 114 µM in [8]; 201 µM in assay [9]; 16.8 µM in assay [10]; 250 µM in assay [11].
In the case of `c1ccc(NN=C(c2nc3ccccc3[nH]2)c2nc3ccccc3[nH]2)cc1`, the IC50 in assay [1] worked out at 13 µM; in assay [2], 27.9 µM; in [3], 114 µM; in assay [4], 144 µM; in assay [5], 3.8 µM; in assay [6], 83.2 µM. In addition, the IC50 was 248 µM in assay [7]; 81.9 µM in [8]; 162 µM in assay [9]; 17.6 µM in assay [10]; 160 µM in assay [11].
For the compound `O=c1n(-c2ccccc2)nc(-c2nc3ccccc3[nH]2)c2nc3ccccc3n12`, the IC50 in [1] worked out at 12.2 µM; in [2] it was 45.6 µM; in assay [3] it was 23.5 µM; in assay [4], 42.7 µM; in assay [5], 11.5 µM; in assay [6], 74.8 µM. The IC50 in assay [7] was 13.6 µM; in assay [8] it was 8 µM; in assay [9] it was 38.1 µM; in assay [10], 8.6 µM; in assay [11], 12 µM.
In the case of `COc1ccc(NN=C(c2nc3ccccc3[nH]2)c2nc3ccccc3[nH]2)cc1`, the IC50 in assay [1] was found to be 10.9 µM; in [2], 96.7 µM; in assay [3] it was 116 µM; in [4], 235 µM; in assay [5], 0.5 µM; in [6] it was 215 µM. In addition, the IC50 was found to be 250 µM in assay [7]; 114 µM in [8]; 35.7 µM in assay [9]; 66.5 µM in [10]; 250 µM in [11].
For `O=[N+]([O-])c1ccc(NN=C(c2nc3ccccc3[nH]2)c2nc3ccccc3[nH]2)cc1`, the IC50 in assay [1] is 58.4 µM; in assay [2] it was 140 µM; in [3], 190 µM; in [4] it was 101 µM; in assay [5] it was 0.7 µM; in assay [6] it was 94.8 µM. Besides, the IC50 in assay [7] was found to be 218 µM; in assay [8], 17.7 µM; in assay [9], 11.7 µM; in assay [10], 4.7 µM; in [11], 250 µM.
With `Cc1ccc(-n2nc(-c3nc4ccccc4[nH]3)c3nc4ccccc4n3c2=O)cc1`, the IC50 in [1] was 18.5 µM; in assay [2], 61.2 µM; in assay [3] it was 18.3 µM; in assay [4], 20.9 µM; in assay [5], 14.7 µM; in assay [6] it was 34.1 µM. Moreover, the IC50 worked out at 40.8 µM in [7]; 15.2 µM in assay [8]; 7.8 µM in assay [9]; 7.6 µM in assay [10]; 17.9 µM in assay [11].
For `O=c1n(-c2ccc(Cl)cc2)nc(-c2nc3ccccc3[nH]2)c2nc3ccccc3n12`, the IC50 in assay [1] worked out at 83.6 µM; in assay [2] it was 51.2 µM; in [3] it was 134 µM; in assay [4] it was 167 µM; in assay [5] it was 1.2 µM; in assay [6], 140 µM. Besides, the IC50 amounted to 242 µM in assay [7]; 88.6 µM in [8]; 73.9 µM in assay [9]; 2.3 µM in assay [10]; 247 µM in [11].
Consider `CCOC(=O)n1c(-c2nn(-c3ccc(C)cc3)c(=O)n3c2nc2ccccc23)nc2ccccc21`, for which the IC50 amounted to 25.5 µM in assay [1]; 29.6 µM in assay [2]; 140 µM in assay [3]; 53.7 µM in assay [4]; 71 µM in assay [5]; 134 µM in assay [6]. The IC50 was 165 µM in assay [7]; 96.2 µM in assay [8]; 46.3 µM in assay [9]; 44.4 µM in [10]; 147 µM in [11].
For `CCOC(=O)n1c(-c2nn(-c3ccc(OC)cc3)c(=O)n3c2nc2ccccc23)nc2ccccc21`, the IC50 in assay [1] worked out at 31.8 µM; in [2], 111 µM; in assay [3], 14 µM; in assay [4] it was 7.8 µM; in assay [5], 44.4 µM; in [6], 51.6 µM. Besides, the IC50 was determined as 145 µM in assay [7]; 38.7 µM in assay [8]; 42.8 µM in assay [9]; 46.3 µM in assay [10]; 54.3 µM in assay [11].
`CCOC(=O)n1c(-c2nn(-c3ccc([N+](=O)[O-])cc3)c(=O)n3c2nc2ccccc23)nc2ccccc21`: the IC50 in [1] was 155 µM; in assay [2], 224 µM; in assay [3], 166 µM; in assay [4], 196 µM; in [5], 4.4 µM; in assay [6], 144 µM. The half-maximal inhibitory concentration (IC50) in assay [7] was 125 µM; in [8] it was 21.9 µM; in assay [9], 70.7 µM; in [10], 5.4 µM; in assay [11] it was 6.2 µM.
`Cc1ccc(NN=C(c2nc3ccccc3[nH]2)c2nc3ccccc3[nH]2)cc1`: the IC50 was 26.5 µM in assay [1]; 87.6 µM in assay [2]; 160 µM in assay [3]; 239 µM in assay [4]; 0.6 µM in assay [5]; 95.8 µM in assay [6]. The concentration for half-maximal inhibition (IC50) stood at 250 µM in assay [7]; 95.9 µM in assay [8]; 195 µM in assay [9]; 10.5 µM in assay [10]; 250 µM in assay [11].
For `CCOC(=O)n1c(-c2nn(-c3ccccc3)c(=O)n3c2nc2ccccc23)nc2ccccc21`, the IC50 in [1] came out at 58.6 µM; in [2], 18.4 µM; in assay [3] it was 69.4 µM; in assay [4] it was 42.2 µM; in assay [5], 18 µM; in assay [6], 35.1 µM. Further, the IC50 turned out to be 37.5 µM in [7]; 15.2 µM in [8]; 11.4 µM in assay [9]; 10.8 µM in assay [10]; 17.7 µM in assay [11].
In the case of `COc1ccc(-n2nc(-c3nc4ccccc4[nH]3)c3nc4ccccc4n3c2=O)cc1`, the IC50 in assay [1] is 3.5 µM; in assay [2], 35.4 µM; in assay [3] it was 8.7 µM; in [4], 7.5 µM; in assay [5], 8.7 µM; in [6], 10.7 µM. For the same compound, the IC50 in [7] was 24.6 µM; in assay [8], 6 µM; in [9] it was 6.9 µM; in assay [10], 3.6 µM; in [11], 10 µM.
Consider `CCOC(=O)n1c(-c2nn(-c3ccc(Cl)cc3)c(=O)n3c2nc2ccccc23)nc2ccccc21`, for which the IC50 in assay [1] stood at 31.8 µM; in assay [2], 111 µM; in assay [3] it was 14.1 µM; in assay [4], 7.9 µM; in assay [5] it was 4 µM; in assay [6], 21.3 µM. Besides, the IC50 is 150 µM in [7]; 29.7 µM in [8]; 7.7 µM in assay [9]; 6.4 µM in [10]; 12.4 µM in [11].
As to `O=c1n(-c2ccc([N+](=O)[O-])cc2)nc(-c2nc3ccccc3[nH]2)c2nc3ccccc3n12`, the IC50 was found to be 103 µM in assay [1]; 190 µM in [2]; 210 µM in [3]; 250 µM in assay [4]; 2.2 µM in assay [5]; 250 µM in assay [6]. Moreover, the IC50 turned out to be 250 µM in assay [7]; 248 µM in [8]; 250 µM in assay [9]; 250 µM in assay [10]; 250 µM in [11].

Values taken from ChEMBL document CHEMBL1149831, “Synthesis of 2-aryl-4-(benzimidazol-2-yl)-1,2-dihydro[1,2,4]triazino-[4,5-a]benzimidazol-1-one derivatives with preferential cytotoxicity against carcinoma cell lines” (Eur J Med Chem, 2008).
